Measurements from ChEMBL document CHEMBL1148454, “[1-(3,5-difluoro-4-hydroxyphenyl)-1H-pyrrol-3-yl]phenylmethanone as a bioisostere of a carboxylic acid aldose reductase inhibitor” (J Med Chem, 2004).
pIC50: −log10 of the molar value.

Legend:
[1] = In vitro percentage inhibition of formation of DNPH-reactive carbonyl groups in BSA exposed to fructose at 1 mM concentration; type: functional
Summary of the method: (§1)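 Bovine serum albumin (fraction V, essentially fatty acid free) incubated with fructose for 28 days. Compounds given as potassium salts in water; trolox as reference.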

[2] = In vitro percentage inhibition of glycation-induced fluorescence changes of BSA at 1 mM concentration; type: functional; summary of the method: as §1
[3] = In vitro percentage inhibition of glycation-induced fluorescence changes of BSA at 5 mM concentration; type: functional; summary of the method: as §1
[4] = In vitro percentage inhibition of formation of DNPH-reactive carbonyl groups in BSA exposed to fructose at 5 mM concentration; type: functional; summary of the method: as §1
[5] = target: Aldo-keto reductase family 1 member B1 (Rattus norvegicus) (UniProt P07943); test: In vitro percentage inhibition of rat lens aldose reductase at 10E-6 M concentration
Summary of the method: (§2)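 Rat lens (Fischer-344, both sexes) aldose reductase, assayed by spectrophotometric monitoring of NADPH oxidation. Compounds dissolved in 0.2 M NaHCO3. Inhibition at a single concentration, triplicate determinations.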

[6] = target: Aldo-keto reductase family 1 member B1 (Rattus norvegicus) (UniProt P07943); test: In vitro percentage inhibition of rat lens aldose reductase at 10E-5 M concentration; summary of the method: as §2
[7] = In vitro percentage inhibition of glycation-induced fluorescence changes of BSA at […] concentration; type: functional
[8] = In vitro percentage inhibition of formation of DNPH-reactive carbonyl groups in BSA exposed to fructose at […] concentration; type: functional
[9] = target: Aldo-keto reductase family 1 member B1 (Rattus norvegicus) (UniProt P07943); test: In vitro percentage inhibition of rat lens aldose reductase at 10E-7 M concentration; summary of the method: as §2
[10] = target: Aldo-keto reductase family 1 member B1 (Rattus norvegicus, UniProt P07943); test: In vitro inhibitory activity of compound against rat lens aldose reductase

Structure (SMILES) | inhibition [1] [%] | inhibition [2] [%] | inhibition [3] [%] | inhibition [4] [%] | inhibition [5] [%] | inhibition [6] [%] | inhibition [7] [%] | inhibition [8] [%] | inhibition [9] [%] | pIC50 [10]
Cc1c(C)c2c(c(C)c1O)CCC(C)(C(=O)O)O2 (centres undefined) | 36 | 59 | – | – | – | – | – | – | – | –
O=C(c1ccccc1)c1ccn(-c2cc(F)c(O)c(F)c2)c1 | 48 | 64 | 74 | 61 | 68 | 88 | 68 | 55 | 29 | 6.40
Oc1c(F)cc(-n2cccc2)cc1F | – | – | – | – | 13 | 24 | – | – | – | 4.63
O=C(O)Cn1ccc(C(=O)c2ccccc2)c1 | 28 | 48 | 81 | 67 | 37 | 78 | 67 | 51 | – | 5.71
